Experimental data from ChEMBL document CHEMBL2146421, “Synthesis and anticonvulsant activity of some new thiazolo[3,2-a][1,3]diazepine, benzo[d]thiazolo[5,2-a][12,6]diazepine and benzo[d]oxazolo[5,2-a][12,6]diazepine analogues” (Eur J Med Chem, 2011).

Experiments:
[1] = tested on: Mus musculus; assay: Anticonvulsant activity in Swiss albino mouse assessed as protection against pentylenetetrazole-induced convulsion at 1.5 mmol/kg, ip treated after 30 mins of pentylenetetrazole measured for 30 mins; assay type: functional
[2] = tested on: Mus musculus; assay: Anticonvulsant activity in Swiss albino mouse assessed as protection against pentylenetetrazole-induced convulsion at 0.75 mmol/kg, ip treated after 30 mins of pentylenetetrazole measured for 30 mins; assay type: functional
[3] = tested on: Mus musculus; assay: Anticonvulsant activity in Swiss albino mouse assessed as protection against pentylenetetrazole-induced convulsion at 0.375 mmol/kg, ip treated after 30 mins of pentylenetetrazole measured for 30 mins; assay type: functional
[4] = tested on: Mus musculus; assay: Neurotoxicity in Swiss albino mouse assessed as inability to climb up backwards in a glass tube within 30 seconds at 1.5 mmol/kg, ip measured after 15 and 25 mins by Chimney test; assay type: toxicity, organism-based; conditions: in vivo
Method in brief: (§1)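 Chimney test: 15 and 25 min after i.p. dosing (3.0, 1.5, 0.75, 0.375 mmol/kg), inability of mice to climb backwards up a glass tube 25 cm long, 3 cm inner diameter, within 30 s recorded as neurological deficit.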

[5] = tested on: Mus musculus; assay: Neurotoxicity in Swiss albino mouse assessed as inability to climb up backwards in a glass tube within 30 seconds at 0.75 mmol/kg, ip measured after 15 and 25 mins by Chimney test; assay type: toxicity, organism-based; conditions: in vivo; method in brief: as §1
[6] = tested on: Mus musculus; assay: Neurotoxicity in Swiss albino mouse assessed as inability to climb up backwards in a glass tube within 30 seconds at 0.375 mmol/kg, ip measured after 15 and 25 mins by Chimney test; assay type: toxicity, organism-based; conditions: in vivo; method in brief: as §1
[7] = tested on: Mus musculus; assay: Neurotoxicity in Swiss albino mouse assessed as effect on motor activity at 1.5 mmol/kg, ip after 30 mins; assay type: toxicity, organism-based; conditions: in vivo, 0.5 h
Method in brief: (§2)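 Motor activity measured with an activity meter at 0 and 30 min after i.p. dosing, zero time taken as 100%.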

[8] = tested on: Mus musculus; assay: Neurotoxicity in Swiss albino mouse assessed as effect on motor activity at 0.75 mmol/kg, ip after 30 mins; assay type: toxicity, organism-based; conditions: in vivo, 0.5 h; method in brief: as §2
[9] = tested on: Mus musculus; assay: Neurotoxicity in Swiss albino mouse assessed as effect on motor activity at 0.375 mmol/kg, ip after 30 mins; assay type: toxicity, organism-based; conditions: in vivo, 0.5 h; method in brief: as §2
[10] = tested on: Mus musculus; assay: Hypnotic activity in Swiss albino mouse assessed as righting reflex at 1.5 mmol/kg, ip; assay type: ADME, organism-based; conditions: in vivo
[11] = tested on: Mus musculus; assay: Hypnotic activity in Swiss albino mouse assessed as righting reflex at 0.75 mmol/kg, ip; assay type: ADME, organism-based; conditions: in vivo
[12] = tested on: Mus musculus; assay: Hypnotic activity in Swiss albino mouse assessed as righting reflex at 0.375 mmol/kg, ip; assay type: ADME, organism-based; conditions: in vivo
[13] = Toxicity in Swiss albino mouse assessed as mortality at 1.5 mmol/kg, ip measured 7 to 11 mins before pentylenetetrazole challenge; assay type: organism-based; conditions: in vivo, read-out: Activity
Method in brief: (§3)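 Compounds given i.p. at 3.0, 1.5, 0.75 and 0.375 mmol/kg to 6 mice per compound. Deaths occurring before the PTZ injection were recorded. PTZ (83 mg/kg s.c.) followed 30 min after compound dosing.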

[14] = Toxicity in Swiss albino mouse assessed as mortality at 0.75 mmol/kg, ip measured 7 to 11 mins before pentylenetetrazole challenge; assay type: organism-based; conditions: in vivo, read-out: Activity; method in brief: as §3
[15] = Toxicity in Swiss albino mouse assessed as mortality at 0.375 mmol/kg, ip measured 7 to 11 mins before pentylenetetrazole challenge; assay type: organism-based; conditions: in vivo, read-out: Activity; method in brief: as §3
[16] = tested on: Mus musculus; assay: Neurotoxicity in Swiss albino mouse assessed as inability to climb up backwards in a glass tube within 30 seconds at 3 mmol/kg, ip measured after 15 and 25 mins by Chimney test; assay type: toxicity, organism-based; conditions: in vivo; method in brief: as §1
[17] = tested on: Mus musculus; assay: Anticonvulsant activity in Swiss albino mouse assessed as protection against pentylenetetrazole-induced convulsion at 3 mmol/kg, ip treated after 30 mins of pentylenetetrazole measured for 30 mins; assay type: functional
[18] = tested on: Mus musculus; assay: Anticonvulsant activity in Swiss albino mouse assessed as protection against maximal electroshock-induced convulsion at 3.0 mmol/kg, ip […]; assay type: functional
Method in brief: (§4)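 Test agent given i.p. to mice; 30 min later electric shock applied through the ears, animals released immediately to observe maximal seizure; percentage protected recorded (10 animals per dose in dose-response runs).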

[19] = tested on: Mus musculus; assay: Anticonvulsant activity in Swiss albino mouse assessed as protection against maximal electroshock-induced convulsion at 1.5 mmol/kg, ip […]; assay type: functional
Method in brief: (§5)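 Test compound given i.p. to mice; 30 min later, electric shock was applied through the ears while the mice were hand-restrained. The mice were then released to observe the maximal seizure. Each dose was tested in 10 animals and the percentage protected was recorded.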

[20] = tested on: Mus musculus; assay: Anticonvulsant activity in Swiss albino mouse assessed as protection against maximal electroshock-induced convulsion at 0.75 mmol/kg, ip […]; assay type: functional; method in brief: as §4
[21] = tested on: Mus musculus; assay: Anticonvulsant activity in Swiss albino mouse assessed as protection against maximal electroshock-induced convulsion at 0.37 mmol/kg, ip […]; assay type: functional; method in brief: as §5
[22] = tested on: Mus musculus; assay: Anticonvulsant activity in Swiss albino mouse assessed as protection against picrotoxin-induced convulsion at 1.5 mmol/kg, ip […] measured for 30 mins; assay type: functional
Method in brief: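 Test compound given i.p.; 30 min later, picrotoxin 3.15 mg/kg s.c. was injected. Picrotoxin was freshly dissolved in 1 ml warmed 0.1 N HCl and made up with 0.9% NaCl. Each dose was tested in 10 animals and the percentage of mice protected from clonic convulsions was recorded.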

[23] = tested on: Mus musculus; assay: Anticonvulsant activity in Swiss albino mouse assessed as protection against bicuculline-induced convulsion at 3.0 mmol/kg, ip […] measured for 30 mins; assay type: functional
Method in brief: (§6)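 Mice (6 per compound) dosed i.p.; 30 min later given bicuculline 1 mg/kg s.c. (freshly dissolved in 1 ml warmed 0.1 N HCl, made up with 0.9% NaCl), then observed 30 min; percentage anticonvulsion (animals protected) calculated. Dose-response runs used 10 animals per dose.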

[24] = tested on: Mus musculus; assay: Anticonvulsant activity in Swiss albino mouse assessed as protection against bicuculline-induced convulsion at 1.5 mmol/kg, ip […] measured for 30 mins; assay type: functional; method in brief: as §6
[25] = tested on: Mus musculus; assay: Anticonvulsant activity in Swiss albino mouse assessed as protection against bicuculline-induced convulsion at 0.75 mmol/kg, ip […] measured for 30 mins; assay type: functional; method in brief: as §6
[26] = tested on: Mus musculus; assay: Anticonvulsant activity in Swiss albino mouse assessed as protection against bicuculline-induced convulsion at 0.37 mmol/kg, ip […] measured for 30 mins; assay type: functional; method in brief: as §6
[27] = tested on: Mus musculus; assay: Anticonvulsant activity in ip dosed Swiss albino mouse assessed as protection against maximal electroshock-induced convulsion; assay type: functional; method in brief: as §4
[28] = Toxicity in ip dosed Swiss albino mouse assessed as sedative effect; assay type: organism-based; conditions: in vivo
[29] = species: Mus musculus; assay: Protective index, ratio of TD50 for Swiss albino mouse to ED50 for anticonvulsant activity in Swiss albino mouse; assay type: functional
Method in brief: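 TD50 (median sedative dose) divided by ED50 (median effective dose), from dose-response curves at 10 mice per dose; 95% confidence limits given.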

[30] = Toxicity in Swiss albino mouse by Spearman-Karber method; assay type: organism-based; conditions: in vivo
Method in brief: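 LD50 in mice was determined by the Spearman–Karber method, with doses chosen at equal logarithmic intervals. 95% confidence limits were reported.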

[31] = Therapeutic index, ratio of LD50 for Swiss albino mouse to ED50 for anticonvulsant activity in Swiss albino mouse; assay type: organism-based; conditions: in vivo, read-out: Ratio LD50/ED50
Method in brief: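 TI was calculated as LD50/ED50. ED50 came from dose-response curves in 10 mice per dose. LD50 was determined by the Spearman–Karber method, with doses at equal logarithmic intervals.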

[32] = tested on: Mus musculus; assay: Neurotoxicity in Swiss albino mouse assessed as effect on motor activity at 3 mmol/kg, ip after 30 mins; assay type: toxicity, organism-based; conditions: in vivo, 0.5 h; method in brief: as §2
[33] = tested on: Mus musculus; assay: Hypnotic activity in Swiss albino mouse assessed as righting reflex at 3 mmol/kg, ip; assay type: ADME, organism-based; conditions: in vivo
[34] = Toxicity in Swiss albino mouse assessed as mortality at 3 mmol/kg, ip measured 7 to 11 mins before pentylenetetrazole challenge; assay type: organism-based; conditions: in vivo, read-out: Activity; method in brief: as §3
[35] = tested on: Mus musculus; assay: Neurotoxicity in Swiss albino mouse assessed as inability to climb up backwards in a glass tube within 30 seconds at 0.37 mmol/kg, ip measured after 15 and 25 mins by Chimney test; assay type: toxicity, organism-based; conditions: in vivo; method in brief: as §1
[36] = tested on: Mus musculus; assay: Anticonvulsant activity in Swiss albino mouse assessed as protection against pentylenetetrazole-induced convulsion at 0.37 mmol/kg, ip treated 30 mins before pentylenetetrazole measured for 30 mins
[37] = Toxicity in Swiss albino mouse assessed as mortality at 1.38 mmol/kg, sc; assay type: organism-based; conditions: in vivo, read-out: Activity
[38] = tested on: Mus musculus; assay: Anticonvulsant activity in Swiss albino mouse assessed as protection against pentylenetetrazole-induced convulsion at 1.38 mmol/kg, ip treated after 30 mins of pentylenetetrazole measured for 30 mins; assay type: functional
[39] = tested on: Mus musculus; assay: Neurotoxicity in Swiss albino mouse assessed as inability to climb up backwards in a glass tube within 30 seconds at 1.38 mmol/kg, ip measured after 15 and 25 mins by Chimney test; assay type: toxicity, organism-based; conditions: in vivo
Method in brief: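 Chimney test: at 15 and 25 min after dosing, inability of mice to climb backwards up a glass tube (25 cm long, 3 cm inner diameter) within 30 s was scored as neurological deficit.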

S=C1CCCN2C=CSC2=N1
Activity [1]: 0%
Activity [2]: 0%
Activity [3]: 0%
Activity [4]: 100%
Activity [5]: 30%
Activity [6]: 10%
Activity [7]: 11%
Activity [8]: 26%
Activity [9]: 30%
Activity [10]: 0%
Activity [11]: 0%
Activity [12]: 0%
mortality [13]: 50%
mortality [14]: 10%
mortality [15]: 0%

O=C1CCCN2C=C(Br)SC2=N1
Activity [1]: 30%
Activity [2]: 0%
Activity [3]: 0%
Activity [4]: 80%
Activity [5]: 40%
Activity [6]: 10%
Activity [7]: 12%
Activity [8]: 13%
Activity [9]: 15%
Activity [10]: 30%
Activity [11]: 0%
Activity [12]: 0%
mortality [13]: 0%
mortality [14]: 0%
mortality [15]: 0%

O=C1CCCN2C(=N1)Oc1ccc(Cl)cc12
Activity [1]: 67%
Activity [2]: 33%
Activity [4]: 50%
Activity [5]: 17%
Activity [7]: 50%
Activity [8]: 33%
Activity [10]: 0%
Activity [11]: 0%
mortality [13]: 0%
mortality [14]: 0%
Activity [16]: 100%
Activity [17]: 100%
Activity [18]: 70%
Activity [19]: 10%
Activity [20]: 0%
Activity [21]: 0%
Activity [22]: 40%
Activity [23]: 100%
Activity [24]: 50%
Activity [25]: 20%
Activity [26]: 0%
ED50 [27]: 251 mg/kg
TD50 [28]: 355 mg/kg
Ratio TD50/ED50 [29]: 1.41
LD50 [30]: 537 mg/kg
selectivity ratio [31]: 2.14
Activity [32]: 80%
Activity [33]: 17%
mortality [34]: 0%
Activity [35]: 0%
Activity [36]: 0%

CCCC(CCC)C(=O)[O-].[Na+] [VALPROATE SODIUM]
mortality [37]: 0%
Activity [38]: 100%
Activity [39]: 100%
